Assay results from ChEMBL document CHEMBL4342493, “Design and Optimization of 3'-(Imidazo[1,2-a]pyrazin-3-yl)-[1,1'-biphenyl]-3-carboxamides as Selective DDR1 Inhibitors” (ACS Med Chem Lett, 2020).
pIC50: −log10 of the molar value.

Key:
[1] = biological target: Epithelial discoidin domain-containing receptor 1 (Homo sapiens, UniProt Q08345); assay: Inhibition of recombinant human GST-tagged DDR1 catalytic domain (440 to 876 residues) expressed in baculovirus expression system using Fluorescein-poly GAT as substrate incubated for 1 hr in presence of ATP by LanthaScreen Eu kinase assay
[2] = biological target: T1, Discoidin domain-containing receptor 2 (Homo sapiens, UniProt Q16832); assay: Inhibition of recombinant human GST-tagged DDR2 cytoplasmic domain (427 to 855 residues) expressed in baculovirus expression system using Fluorescein-poly GAT as substrate incubated for 1 hr in presence of ATP by LanthaScreen Eu kinase assay
T1 sequence (Q16832 whole entry): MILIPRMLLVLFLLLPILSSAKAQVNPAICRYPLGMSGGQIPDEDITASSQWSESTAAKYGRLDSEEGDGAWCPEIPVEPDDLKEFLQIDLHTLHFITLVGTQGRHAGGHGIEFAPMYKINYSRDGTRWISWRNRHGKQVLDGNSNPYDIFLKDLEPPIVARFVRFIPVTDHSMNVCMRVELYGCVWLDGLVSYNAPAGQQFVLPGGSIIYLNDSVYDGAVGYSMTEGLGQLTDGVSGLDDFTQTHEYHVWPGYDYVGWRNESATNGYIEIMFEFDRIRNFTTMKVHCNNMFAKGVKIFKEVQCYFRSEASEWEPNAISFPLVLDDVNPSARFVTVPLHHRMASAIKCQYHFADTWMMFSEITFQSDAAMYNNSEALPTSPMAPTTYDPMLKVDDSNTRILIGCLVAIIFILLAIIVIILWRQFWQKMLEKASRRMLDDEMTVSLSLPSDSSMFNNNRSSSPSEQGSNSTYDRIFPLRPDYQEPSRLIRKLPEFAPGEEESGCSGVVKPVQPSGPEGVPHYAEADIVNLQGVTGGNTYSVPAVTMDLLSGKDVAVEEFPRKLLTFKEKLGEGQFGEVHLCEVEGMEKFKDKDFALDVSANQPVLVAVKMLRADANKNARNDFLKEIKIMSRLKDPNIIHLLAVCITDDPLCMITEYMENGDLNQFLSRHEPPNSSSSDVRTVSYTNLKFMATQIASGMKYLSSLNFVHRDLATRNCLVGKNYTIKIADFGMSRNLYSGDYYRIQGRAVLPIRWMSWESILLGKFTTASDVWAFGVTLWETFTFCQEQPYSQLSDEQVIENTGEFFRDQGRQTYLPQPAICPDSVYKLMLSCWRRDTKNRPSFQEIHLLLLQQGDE
Method in brief: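 LanthaScreen Eu kinase assay for DDR2; IC50 values are means of three independent experiments, variations <20%.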

[3] = biological target: Bcr/Abl fusion protein (Homo sapiens, UniProt P00519); assay: Inhibition of human recombinant full length His-tagged Bcr-Abl expressed in baculovirus expression system using tyrosine-2 peptide as substrate after 1 hr in presence of […] ATP by FRET based Z'-LYTE assay
Method in brief: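 FRET-based Z′-Lyte kinase assay for Bcr-Abl; IC50 values are means of three independent experiments, variations <20%.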

[4] = biological target: Mast/stem cell growth factor receptor Kit (Homo sapiens, UniProt P10721); assay: Inhibition of human recombinant His-tagged c-Kit cytoplasmic domain (544 to 976 residues) expressed in baculovirus expression system using Ser/Thr 6 peptide as substrate after 1 hr in presence of 300 uM ATP by FRET based Z'-LYTE assay
Mast/stem cell growth factor receptor Kit, sequence (P10721 whole entry, the tested form may be a part): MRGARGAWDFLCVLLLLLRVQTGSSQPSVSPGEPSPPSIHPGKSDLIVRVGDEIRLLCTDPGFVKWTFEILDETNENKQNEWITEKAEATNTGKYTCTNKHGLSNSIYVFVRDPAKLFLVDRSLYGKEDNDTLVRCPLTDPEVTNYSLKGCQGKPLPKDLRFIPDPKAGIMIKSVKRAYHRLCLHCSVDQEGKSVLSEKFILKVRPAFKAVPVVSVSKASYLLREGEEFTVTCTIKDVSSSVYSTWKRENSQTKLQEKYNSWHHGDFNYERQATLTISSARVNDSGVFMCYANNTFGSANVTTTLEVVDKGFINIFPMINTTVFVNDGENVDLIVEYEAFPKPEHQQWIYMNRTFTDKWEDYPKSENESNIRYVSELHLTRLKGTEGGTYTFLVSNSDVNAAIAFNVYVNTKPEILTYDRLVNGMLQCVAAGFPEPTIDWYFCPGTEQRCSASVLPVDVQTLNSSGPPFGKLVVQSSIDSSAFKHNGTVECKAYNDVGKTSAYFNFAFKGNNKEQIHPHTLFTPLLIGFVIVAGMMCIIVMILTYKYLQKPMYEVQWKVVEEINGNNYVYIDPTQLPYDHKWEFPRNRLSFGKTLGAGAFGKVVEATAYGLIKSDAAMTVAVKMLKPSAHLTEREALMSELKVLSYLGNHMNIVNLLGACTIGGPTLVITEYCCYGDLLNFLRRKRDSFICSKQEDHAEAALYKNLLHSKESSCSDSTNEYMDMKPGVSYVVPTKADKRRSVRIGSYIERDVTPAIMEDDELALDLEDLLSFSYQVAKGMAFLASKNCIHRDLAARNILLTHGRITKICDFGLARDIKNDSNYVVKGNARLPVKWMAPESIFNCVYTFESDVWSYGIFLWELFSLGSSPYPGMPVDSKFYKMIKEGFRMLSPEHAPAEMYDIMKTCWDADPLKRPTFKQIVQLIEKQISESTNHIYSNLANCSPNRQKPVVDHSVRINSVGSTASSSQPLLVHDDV

Epithelial discoidin domain-containing receptor 1, sequence (Q08345 whole entry, the tested form may be a part): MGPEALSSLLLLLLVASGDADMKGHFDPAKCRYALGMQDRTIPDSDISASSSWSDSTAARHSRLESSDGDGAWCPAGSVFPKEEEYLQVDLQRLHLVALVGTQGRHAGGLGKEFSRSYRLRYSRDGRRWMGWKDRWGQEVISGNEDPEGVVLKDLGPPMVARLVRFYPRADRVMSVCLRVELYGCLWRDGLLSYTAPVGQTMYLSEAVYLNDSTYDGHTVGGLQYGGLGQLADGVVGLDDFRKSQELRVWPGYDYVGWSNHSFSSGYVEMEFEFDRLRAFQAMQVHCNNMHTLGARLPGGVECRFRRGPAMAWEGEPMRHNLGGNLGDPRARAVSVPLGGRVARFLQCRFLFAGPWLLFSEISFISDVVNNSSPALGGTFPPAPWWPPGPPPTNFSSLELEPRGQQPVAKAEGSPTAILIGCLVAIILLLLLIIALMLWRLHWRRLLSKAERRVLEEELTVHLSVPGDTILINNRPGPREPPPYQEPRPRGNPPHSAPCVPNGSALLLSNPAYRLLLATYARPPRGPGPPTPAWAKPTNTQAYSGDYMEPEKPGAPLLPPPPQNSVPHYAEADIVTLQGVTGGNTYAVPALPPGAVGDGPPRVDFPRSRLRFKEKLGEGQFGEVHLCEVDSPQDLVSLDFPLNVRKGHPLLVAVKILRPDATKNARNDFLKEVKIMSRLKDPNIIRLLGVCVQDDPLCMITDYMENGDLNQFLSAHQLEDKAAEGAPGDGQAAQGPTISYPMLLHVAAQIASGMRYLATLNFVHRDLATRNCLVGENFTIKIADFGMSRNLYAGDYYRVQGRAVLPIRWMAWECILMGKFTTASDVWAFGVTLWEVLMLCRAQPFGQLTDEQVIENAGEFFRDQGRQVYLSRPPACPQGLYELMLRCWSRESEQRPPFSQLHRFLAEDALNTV
Bcr/Abl fusion protein, sequence (P00519 whole entry, the tested form may be a part): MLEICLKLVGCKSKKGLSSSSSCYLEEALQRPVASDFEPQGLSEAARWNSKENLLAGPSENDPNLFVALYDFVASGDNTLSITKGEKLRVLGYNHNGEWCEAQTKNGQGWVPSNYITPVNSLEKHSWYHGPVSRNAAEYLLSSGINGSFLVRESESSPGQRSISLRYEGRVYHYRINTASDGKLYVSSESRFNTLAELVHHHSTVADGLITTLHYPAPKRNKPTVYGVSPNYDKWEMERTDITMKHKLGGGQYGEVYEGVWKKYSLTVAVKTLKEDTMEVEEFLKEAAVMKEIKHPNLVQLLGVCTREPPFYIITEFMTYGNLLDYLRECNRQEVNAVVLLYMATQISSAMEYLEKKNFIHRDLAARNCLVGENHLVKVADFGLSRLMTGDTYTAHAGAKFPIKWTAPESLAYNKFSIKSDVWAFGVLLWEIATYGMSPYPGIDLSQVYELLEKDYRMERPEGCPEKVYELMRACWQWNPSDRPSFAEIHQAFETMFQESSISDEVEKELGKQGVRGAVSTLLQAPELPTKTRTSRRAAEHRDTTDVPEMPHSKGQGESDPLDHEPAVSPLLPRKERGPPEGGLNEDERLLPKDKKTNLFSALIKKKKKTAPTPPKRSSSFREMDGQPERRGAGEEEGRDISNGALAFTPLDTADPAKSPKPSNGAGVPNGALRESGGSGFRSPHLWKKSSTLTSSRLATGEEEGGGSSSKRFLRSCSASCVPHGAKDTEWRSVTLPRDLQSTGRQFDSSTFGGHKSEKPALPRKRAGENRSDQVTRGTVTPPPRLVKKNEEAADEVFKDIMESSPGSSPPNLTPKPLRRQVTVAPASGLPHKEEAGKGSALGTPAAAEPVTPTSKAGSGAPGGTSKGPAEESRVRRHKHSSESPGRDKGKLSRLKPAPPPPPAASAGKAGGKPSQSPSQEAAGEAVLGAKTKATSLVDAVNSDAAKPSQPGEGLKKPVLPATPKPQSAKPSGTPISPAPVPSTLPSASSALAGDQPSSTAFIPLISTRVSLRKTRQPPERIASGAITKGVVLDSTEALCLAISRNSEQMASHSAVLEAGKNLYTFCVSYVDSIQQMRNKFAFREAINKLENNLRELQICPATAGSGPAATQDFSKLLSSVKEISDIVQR
Bcr/Abl fusion protein, sequence (P11274 whole entry, further chain, the tested form may be a part): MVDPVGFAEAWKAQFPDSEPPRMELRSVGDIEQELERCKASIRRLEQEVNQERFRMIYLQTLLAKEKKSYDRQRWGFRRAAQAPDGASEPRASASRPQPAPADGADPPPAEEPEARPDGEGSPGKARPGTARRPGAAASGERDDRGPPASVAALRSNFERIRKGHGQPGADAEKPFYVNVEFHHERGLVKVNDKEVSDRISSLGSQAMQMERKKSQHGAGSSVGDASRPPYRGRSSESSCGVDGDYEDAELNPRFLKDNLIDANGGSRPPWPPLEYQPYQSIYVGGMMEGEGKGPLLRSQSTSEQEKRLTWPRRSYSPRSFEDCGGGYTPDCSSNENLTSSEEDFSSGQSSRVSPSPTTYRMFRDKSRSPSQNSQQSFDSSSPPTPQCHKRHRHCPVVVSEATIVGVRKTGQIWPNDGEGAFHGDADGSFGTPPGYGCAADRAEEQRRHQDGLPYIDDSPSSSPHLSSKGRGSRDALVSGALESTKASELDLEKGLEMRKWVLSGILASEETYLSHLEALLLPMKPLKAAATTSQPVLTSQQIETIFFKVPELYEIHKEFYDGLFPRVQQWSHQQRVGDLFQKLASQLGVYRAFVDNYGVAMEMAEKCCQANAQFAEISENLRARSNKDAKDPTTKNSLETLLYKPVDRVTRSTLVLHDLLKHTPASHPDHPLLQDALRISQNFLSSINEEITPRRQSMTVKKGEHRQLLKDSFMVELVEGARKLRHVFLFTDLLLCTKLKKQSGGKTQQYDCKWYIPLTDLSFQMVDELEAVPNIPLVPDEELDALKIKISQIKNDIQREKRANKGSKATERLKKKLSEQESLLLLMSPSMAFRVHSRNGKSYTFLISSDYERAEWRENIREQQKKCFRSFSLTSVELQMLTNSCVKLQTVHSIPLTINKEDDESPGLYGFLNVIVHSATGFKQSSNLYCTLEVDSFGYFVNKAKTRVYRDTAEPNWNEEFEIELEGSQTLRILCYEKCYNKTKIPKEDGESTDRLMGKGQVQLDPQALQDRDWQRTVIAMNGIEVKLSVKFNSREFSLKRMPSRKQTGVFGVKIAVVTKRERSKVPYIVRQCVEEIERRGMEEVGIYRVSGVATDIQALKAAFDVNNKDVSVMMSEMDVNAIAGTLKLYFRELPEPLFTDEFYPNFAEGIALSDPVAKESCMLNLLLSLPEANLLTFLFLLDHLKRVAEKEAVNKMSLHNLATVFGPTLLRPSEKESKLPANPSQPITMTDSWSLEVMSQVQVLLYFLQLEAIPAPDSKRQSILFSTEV

SMILES	pIC50 [1]	pIC50 [2]	pIC50 [3]	pIC50 [4]
CCc1ccc(C(=O)Nc2cc(C(F)(F)F)ccc2F)cc1-c1cc(C)cc(-c2cnc3cnccn23)c1	7.44	< 5.30	< 5.00	< 5.00
CCc1ccc(C(=O)Nc2cccc(C(F)(F)F)c2F)cc1-c1cc(C)cc(-c2cnc3cnccn23)c1	7.13	< 5.30	< 5.00	< 5.00
CCc1ccc(C(=O)Nc2cccc(C(F)(F)F)c2)cc1-c1cc(-c2cnc3cnccn23)cc(C(C)(C)C)c1	7.04	< 5.00	< 5.00	< 5.00
CCc1ccc(C(=O)Nc2cccc(C(F)(F)F)c2)cc1-c1cc(-c2cnc3cnccn23)ccc1C	7.20	6.21	5.84	< 5.00
CCc1ccc(C(=O)Nc2cccc(C(F)(F)F)c2)cc1-c1cc(F)cc(-c2cnc3cnccn23)c1	7.52	5.88	5.27	5.18
CCc1ccc(C(=O)Nc2cc(CN3CCN(C)CC3)cc(C(F)(F)F)c2)cc1C#Cc1cnc2ccnn2c1	–	–	–	< 5.00
CCc1ccc(C(=O)Nc2ccccc2)cc1-c1cccc(-c2cnc3cnccn23)c1	5.31	< 5.00	5.29	5.05
CCc1ccc(C(=O)Nc2cccc(C(F)(F)F)c2)cc1-c1ccc(C)c(-c2cnc3cnccn23)c1	6.97	< 5.00	< 5.00	< 5.00
CCc1ccc(C(=O)Nc2cccc(C(F)(F)F)c2)cc1-c1cc(-c2cnc3cnccn23)cc(C(C)C)c1	7.17	5.58	< 5.00	< 5.00
CCc1ccc(C(=O)Nc2cc(CN3CCN(C)CC3)cc(C(F)(F)F)c2)cc1-c1cccc(-c2cnc3ccnn3c2)c1	6.44	6.71	< 5.00	< 5.00
CCc1ccc(C(=O)Nc2cccc(C(F)(F)F)c2)cc1-c1cccc(-c2cnc3cnccn23)c1C	7.52	6.18	5.74	5.22
CCc1cc(-c2cc(C(=O)Nc3cccc(C(F)(F)F)c3)ccc2CC)cc(-c2cnc3cnccn23)c1	7.37	5.49	< 5.00	< 5.00
CCc1ccc(C(=O)Nc2ccc(F)c(C(F)(F)F)c2)cc1-c1cc(C)cc(-c2cnc3cnccn23)c1	7.25	< 5.30	< 5.00	< 5.00
CCc1ccc(C(=O)Nc2cccc(C(F)(F)F)c2)cc1-c1cc(C)cc(-c2cnc3cnccn23)c1	7.65	5.76	< 5.00	< 5.00
CCc1ccc(C(=O)Nc2cccc(C(F)(F)F)c2)cc1-c1cc(Cl)cc(-c2cnc3cnccn23)c1	7.67	5.97	< 5.00	5.07
CCc1ccc(C(=O)Nc2ccccc2C(F)(F)F)cc1-c1cccc(-c2cnc3cnccn23)c1	5.31	< 5.00	< 5.00	< 5.00

Stronger by pIC50 [4], values ahead:

pIC50 [1]	pIC50 [2]	pIC50 [3]	pIC50 [4]	SMILES
5.90	< 5.00	< 5.00	5.77	CC(C)c1ccc(C(=O)Nc2cccc(C(F)(F)F)c2)cc1-c1cccc(-c2cnc3cnccn23)c1
7.98	6.14	5.65	5.54	CCc1ccc(C(=O)Nc2cccc(C(F)(F)F)c2)cc1-c1cccc(-c2cnc3cnccn23)c1
8.04	6.87	6.63	7.14	Cc1ccc(C(=O)Nc2cccc(C(F)(F)F)c2)cc1-c1cccc(-c2cnc3cnccn23)c1
7.78	5.99	5.43	5.30	CCc1ccc(C(=O)Nc2cccc(C(F)(F)F)c2)cc1-c1cc(OC)cc(-c2cnc3cnccn23)c1
7.81	6.02	5.25	5.43	CCc1ccc(C(=O)Nc2cccc(C(F)(F)F)c2)cc1-c1cc(C#N)cc(-c2cnc3cnccn23)c1
5.89	< 5.00	5.30	5.40	CCc1ccc(C(=O)Nc2ccc(C(F)(F)F)cc2)cc1-c1cccc(-c2cnc3cnccn23)c1
8.02 to 8.06	7.18	6.36	6.21	CCc1ccc(C(=O)Nc2cc(CN3CCN(C)CC3)cc(C(F)(F)F)c2)cc1-c1cccc(-c2cnc3cnccn23)c1
6.45	< 5.00	6.00	5.31	CCc1ccc(C(=O)Nc2cccc(CN3CCN(C)CC3)c2)cc1-c1cccc(-c2cnc3cnccn23)c1
